Laboratory results: ChEMBL document CHEMBL4261570, “Design, Synthesis and Preliminary Antimicrobial Evaluation of N-Alkyl Chain Tethered C-5 Functionalized Bis-Isatins” (Medchemcomm, 2017)
Active and inactive are the calls of the source. No cut-off for these calls is given here.

Key:
Trichomonas vaginalis = test: Antiparasitic activity against Trichomonas vaginalis assessed as parasite growth inhibition at 50 uM after 24 hrs by hemacytometer relative to control; format: functional; conditions: read-out: GI
How it was run: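 G3 strain cultured in TYM Diamond's medium in 15 mL tubes, with compound in DMSO. Controls were untreated and 0.1% DMSO. After 24 h, cells were counted by hemacytometer and normalized to the DMSO controls. Screening was at 50 μM. IC50 came from titrations of 5–40 μM with variable-slope regression, 4 independent trials on different days, and was then re-confirmed.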

Entamoeba histolytica = test: Antiparasitic activity against Entamoeba histolytica HM-1:IMSS trophozoites assessed as parasite growth inhibition at 50 uM after 48 hrs by ATP bioluminescence-based CellTiter-Glo luminescent cell viability assay relative to control; format: functional; conditions: for inhibition of growth at 50 µM: read-out: GI
How it was run: (§1)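 Trophozoites kept axenically in TYI-S-33 with penicillin and streptomycin. Each well held 5000 trophozoites and was incubated 48 h at 37 °C under anaerobic conditions in a GasPak pouch. Read-out was CellTiter-Glo ATP luminescence. Controls were 0.5% DMSO vehicle and 30 μM metronidazole. Primary screen at 50 μM in duplicate; hits were those above 50% inhibition. EC50 came from triplicate 8-point series (0.39–50 μM) and dose-response curves.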

[1] = system: Limosilactobacillus reuteri; test: Toxicity in Lactobacillus reuteri ATCC 23272 at 100 uM measured after overnight incubation by disc diffusion method; format: organism-based; conditions: in vivo
How it was run: (§2)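 Grown in Lactobacilli MRS at 37 °C under anaerobic conditions. Blank 6 mm discs were soaked 20 min at room temperature in a 100 μM working dilution in medium. Discs were placed on streaked agar alongside DMSO vehicle and antibiotic discs (levofloxacin, gentamicin), incubated overnight at 37 °C, and zones of inhibition measured in mm.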

Escherichia coli = test: Toxicity in Escherichia coli K-12 MG1655 at 100 uM measured after overnight incubation by disc diffusion method; format: organism-based, K-12 substr. MG1655; conditions: in vivo
How it was run: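 Grown in Luria broth at 37 °C under aerobic conditions. Blank 6 mm discs were soaked 20 min at room temperature in a 100 μM working dilution in medium. Discs were placed on streaked agar alongside DMSO vehicle and antibiotic discs (levofloxacin, gentamicin), incubated overnight at 37 °C, and inhibition zones measured in mm.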

Giardia intestinalis [2] = test: Antiparasitic activity against Giardia lamblia WB trophozoites assessed as parasite growth inhibition after 48 hrs by ATP bioluminescence-based CellTiter-Glo luminescent cell viability assay; format: functional, organism-based; conditions: Giardia duodenalis; how it was run: as §1
[3] = system: Lactobacillus acidophilus; test: Toxicity in Lactobacillus acidophilus ATCC 43560 at 100 uM measured after overnight incubation by disc diffusion method; format: organism-based; conditions: in vivo; how it was run: as §2
Giardia intestinalis [4] = test: Antiparasitic activity against Giardia lamblia WB trophozoites assessed as parasite growth inhibition at 50 uM after 48 hrs by ATP bioluminescence-based CellTiter-Glo luminescent cell viability assay relative to control; format: functional; conditions: Giardia duodenalis; for inhibition of growth at 50 µM: read-out: GI; how it was run: as §1
[5] = system: Lacticaseibacillus rhamnosus; test: Toxicity in Lactobacillus rhamnosus ATCC 53103 at 100 uM measured after overnight incubation by disc diffusion method; format: organism-based, GG; conditions: in vivo; how it was run: as §2
Naegleria fowleri = test: Antiparasitic activity against Naegleria fowleri KUL trophozoites assessed as parasite growth inhibition after 48 hrs by ATP bioluminescence-based CellTiter-Glo luminescent cell viability assay; format: functional, organism-based
How it was run: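 Strain KUL trophozoites cultured axenically in Nelson's medium with 10% FBS at 37 °C. Each well held 10 000 trophozoites, incubated under aerobic conditions without the anaerobe pouch. Read-out was CellTiter-Glo luminescence. Positive control was 50 μM amphotericin B. Hits were serially diluted in triplicate, 8 points from 0.39 to 50 μM, and EC50 was taken from dose-response curves.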

Saccharomyces cerevisiae [6] = test: Antifungal activity against Saccharomyces cerevisiae BY4741 assessed as fungal growth at 500 uM after 24 hrs by microtiter plate liquid bioassay (reference value: 100%); format: functional
Aspergillus parasiticus [7] = test: Antifungal activity against Aspergillus parasiticus NRRL5862 assessed as fungal growth at 500 uM after 48 hrs by microtiter plate liquid bioassay (reference value: 100%); format: functional
How it was run: (§3)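 A. parasiticus grown at 35 °C on PDA. Liquid assay in RPMI 1640, 3 × 104 to 5 × 10^4 CFU per mL, triplicate wells, 35 °C. Compounds in DMSO (<2% in media). No-treatment wells carry matched DMSO. Wells scored visually 0–4 versus the no-treatment control: 0 clear, 1 25%, 2 50%, 3 75%, 4 no reduction. Scoring follows CLSI M38-A.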

Saccharomyces cerevisiae [8] = test: Antifungal activity against Saccharomyces cerevisiae BY4741 assessed as fungal growth at 500 uM after 48 hrs by microtiter plate liquid bioassay (reference value: 100%); format: functional
Aspergillus parasiticus [9] = test: Antifungal activity against Aspergillus parasiticus NRRL5862 assessed as fungal growth at 500 uM after 24 hrs by microtiter plate liquid bioassay (reference value: 100%); format: functional; how it was run: as §3

Row | Structure (SMILES) | inhibition of growth at 50 µM (Trichomonas vaginalis) [%] | inhibition of growth at 50 µM (Entamoeba histolytica) [%] | Activity [1] | Activity (Escherichia coli) | IC50 (Giardia intestinalis [2]) [µM] | Activity [3] | inhibition of growth at 50 µM (Giardia intestinalis [4]) [%] | Activity [5] | IC50 (Naegleria fowleri) [µM] | growth inhibition (GI) (Entamoeba histolytica) | Activity (Saccharomyces cerevisiae [6]) [%] | Activity (Aspergillus parasiticus [7]) [%] | Activity (Saccharomyces cerevisiae [8]) [%] | Activity (Aspergillus parasiticus [9]) | growth inhibition (GI) (Giardia intestinalis [4])
1 | O=C1C(=O)N(CCCCCCCCN2C(=O)C(=O)c3ccccc32)c2ccccc21 | 30.3 | 100 | Non-Toxic | Non-Toxic | 38 | Non-Toxic | 80.7 | Non-Toxic | – | – | – | – | – | – | –
2 | C[C@@H]1[C@H](O)[C@@H](C)/C=C/C=C/C=C/C=C/C=C/C=C/C=C/[C@H](O[C@@H]2O[C@H](C)[C@@H](O)[C@H](N)[C@@H]2O)C[C@@H]2O[C@](O)(C[C@@H](O)C[C@@H](O)[C@H](O)CC[C@@H](O)C[C@@H](O)CC(=O)O[C@H]1C)C[C@H](O)[C@H]2C(=O)O [AMPHOTERICIN B] | – | – | – | – | – | – | – | – | 0.2 | – | – | – | – | – | –
3 | O=C1C(=O)N(CCN2C(=O)C(=O)c3cc(F)ccc32)c2ccccc21 | 45.5 | – | Non-Toxic | Non-Toxic | – | Non-Toxic | 8.15 | Non-Toxic | – | inactive | – | – | – | – | –
4 | CCCCCCCCCCCCCCCCOP(=O)([O-])OCC[N+](C)(C)C [MILTEFOSINE] | – | – | – | – | – | – | – | – | 54.5 | – | – | – | – | – | –
5 | O=C1C(=O)N(CCCCCCN2C(=O)C(=O)c3ccccc32)c2ccccc21 | 45.5 | – | Non-Toxic | Non-Toxic | – | Non-Toxic | 9.68 | Non-Toxic | – | inactive | – | – | – | – | –
6 | CCCCCCCCOC(=O)c1cc(O)c(O)c(O)c1 [OCTYL_GALLATE] | – | – | – | – | – | – | – | – | – | – | 0 | 0 | 0 | 0% | –
7 | O=C1C(=O)N(CCCCCCN2C(=O)C(=O)c3cc(F)ccc32)c2ccccc21 | 100 | – | Non-Toxic | Non-Toxic | – | Non-Toxic | 30.9 | Non-Toxic | – | inactive | – | – | – | – | –
8 | O=C1C(=O)N(CCN2C(=O)C(=O)c3ccccc32)c2ccccc21 | 96.8 | – | Non-Toxic | Non-Toxic | – | Non-Toxic | 6.75 | Non-Toxic | – | inactive | – | – | – | – | –
9 | O=C1C(=O)N(CCCCCCCCN2C(=O)C(=O)c3cc(Br)ccc32)c2ccccc21 | 96.8 | – | Non-Toxic | Non-Toxic | – | Non-Toxic | 51.1 | Non-Toxic | – | inactive | – | – | – | – | –
10 | O=C1C(=O)N(CCN2C(=O)C(=O)c3cc(Br)ccc32)c2ccccc21 | 100 | – | Non-Toxic | Non-Toxic | – | Non-Toxic | – | Non-Toxic | – | inactive | – | – | – | – | inactive
11 | O=C1C(=O)N(CCCCN2C(=O)C(=O)c3cc(Cl)ccc32)c2ccccc21 | 100 | – | Non-Toxic | Non-Toxic | – | Non-Toxic | – | Non-Toxic | – | inactive | 25 | 100 | 75 | 100% | inactive
12 | O=C1C(=O)N(CCCBr)c2ccccc21 | 59.9 | 1.32 | Non-Toxic | Non-Toxic | – | Non-Toxic | 22.9 | Non-Toxic | – | – | 50 | 100 | 75 | 75 - 100% | –
13 | O=C1C(=O)N(CCCCCCCCN2C(=O)C(=O)c3cc(F)ccc32)c2ccccc21 | 100 | 13.8 | Non-Toxic | Non-Toxic | – | Non-Toxic | – | Non-Toxic | – | – | – | – | – | – | inactive
14 | O=C1C(=O)N(CCCCCCN2C(=O)C(=O)c3cc(Br)ccc32)c2ccccc21 | 100 | – | Non-Toxic | Non-Toxic | – | Non-Toxic | 43.2 | Non-Toxic | – | inactive | – | – | – | – | –
15 | O=C1C(=O)N(CCCCCN2C(=O)C(=O)c3cc(Br)ccc32)c2ccccc21 | 100 | – | Non-Toxic | Non-Toxic | – | Non-Toxic | – | Non-Toxic | – | inactive | 50 | 100 | 100 | 100% | inactive
16 | O=C1C(=O)N(CCCN2C(=O)C(=O)c3ccccc32)c2ccccc21 | 96.8 | – | Non-Toxic | Non-Toxic | – | Non-Toxic | 7.84 | Non-Toxic | – | inactive | – | – | – | – | –
17 | O=C1C(=O)N(CCCCCCCCN2C(=O)C(=O)c3cc(Cl)ccc32)c2ccccc21 | 75.8 | – | Non-Toxic | Non-Toxic | – | Non-Toxic | 8.56 | Non-Toxic | – | inactive | – | – | – | – | –
18 | O=C1C(=O)N(CCCN2C(=O)C(=O)c3cc(Cl)ccc32)c2ccccc21 | 100 | – | Non-Toxic | Non-Toxic | – | Non-Toxic | – | Non-Toxic | – | inactive | – | – | – | – | inactive
19 | O=C1C(=O)N(CCCCN2C(=O)C(=O)c3cc(F)ccc32)c2ccccc21 | 100 | – | Non-Toxic | Non-Toxic | – | Non-Toxic | 1.2 | Non-Toxic | – | inactive | – | – | – | – | –
20 | O=C1C(=O)N(CCCCCN2C(=O)C(=O)c3ccccc32)c2ccccc21 | 90.9 | 100 | Non-Toxic | Non-Toxic | 26 | Non-Toxic | 94.3 | Non-Toxic | – | – | – | – | – | – | –
21 | O=C1C(=O)N(CCCCCCN2C(=O)C(=O)c3cc(Cl)ccc32)c2ccccc21 | 93.9 | – | Non-Toxic | Non-Toxic | 31.5 | Non-Toxic | 94.5 | Non-Toxic | – | inactive | – | – | – | – | –
22 | O=C1C(=O)N(CCCCN2C(=O)C(=O)c3ccccc32)c2ccccc21 | 61.3 | – | Non-Toxic | Non-Toxic | – | Non-Toxic | 11.6 | Non-Toxic | – | inactive | – | – | – | – | –
